Source: ChEMBL document CHEMBL1128288, “7-Azetidinylquinolones as antibacterial agents. 3. Synthesis, properties and structure-activity relationships of the stereoisomers containing a 7-(3-amino-2-methyl-1-azetidinyl) moiety” (J Med Chem, 1995)
≈ marks a conversion by molar mass, not a printed value.

Legend:
Escherichia coli [1] = experiment: In vivo efficacy as ED50 against Escherichia coli HM-42 by oral administration in mice.; type: functional
How it was run: (§1)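 Mice, 4 groups of 10, infected intraperitoneally with slightly more than the LD100 of the organism. A single oral dose was given immediately after infection, with four doses (one per group) chosen from in vitro activity. Survival was scored after one week. ED50 (total dose, mg/kg, protecting 50%) was interpolated among group survival rates.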

Klebsiella pneumoniae = experiment: In vitro antibacterial activity measured as minimum inhibitory concentration was evaluated on klebsiella pneumoniae ATCC 10031 (Kp).; type: functional
How it was run: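 Serial 2-fold agar dilution in Mueller Hinton medium, run side by side with reference quinolones.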

Morganella morganii = experiment: In vitro antibacterial activity measured as minimum inhibitory concentration was evaluated on morganella morganii ATCC 8019 (Mm).; type: functional
How it was run: (§2)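 Serial 2-fold agar dilution in Mueller Hinton medium, run side by side with reference quinolones. Inoculum 10^5 cfu/mL; compound range 0.007–16 µg/mL.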

[2] = system: Staphylococcus epidermidis; experiment: In vitro antibacterial activity measured as minimum inhibitory concentration was evaluated on Staphylococcus epidermidis ATCC 155-1 (Se).; type: functional; how it was run: as §2
Proteus vulgaris = experiment: In vitro antibacterial activity measured as minimum inhibitory concentration was evaluated on proteus vulgaris ATCC 8427 (Pv).; type: functional; how it was run: as §2
Enterococcus faecalis = experiment: In vitro antibacterial activity measured as minimum inhibitory concentration was evaluated on Streptococcus faecalis ATCC 10541 (Sf).; type: functional; how it was run: as §2
Bacillus subtilis = experiment: In vitro antibacterial activity measured as minimum inhibitory concentration was evaluated on Bacillus subtilis ATCC 6633(Bs).; type: functional; how it was run: as §2
Staphylococcus aureus [3] = experiment: In vivo efficacy as ED50 against Staphylococcus aureus HS-93 by oral administration in mice.; type: functional; how it was run: as §1
Pseudomonas aeruginosa [4] = experiment: In vivo efficacy as ED50 against Pseudomonas aeruginosa HS-116 by oral administration in mice.; type: functional; how it was run: as §1
Bacillus cereus = experiment: In vitro antibacterial activity measured as minimum inhibitory concentration was evaluated on Bacillus cereus ATCC 11778 (Bc).; type: functional; how it was run: as §2
Staphylococcus aureus [5] = experiment: In vitro antibacterial activity measured as minimum inhibitory concentration was evaluated on Staphylococcus aureus ATCC 25178 (Sa).; type: functional; how it was run: as §2
[6] = mouse, in vivo, po, 50 mg/kg
Enterobacter cloacae = experiment: In vitro antibacterial activity measured as minimum inhibitory concentration, was evaluated on Enterobacter cloacae ATCC 23355 (Ecl).; type: functional
Escherichia coli [7] = experiment: In vitro antibacterial activity measured as minimum inhibitory concentration, was evaluated on Escherichia coli ATCC 23559(Ec).; type: functional; how it was run: as §2
Pseudomonas aeruginosa [8] = experiment: In vitro antibacterial activity measured as minimum inhibitory concentration was evaluated on Pseudomonas aeruginosa ATCC 10145 (Pa).; type: functional; how it was run: as §2
[9] = Escherichia coli, po, read-out: ED50
[10] = Klebsiella pneumoniae, ATCC 10031, read-out: MIC
[11] = Morganella morganii, ATCC 8019, read-out: MIC
[12] = Staphylococcus epidermidis, ATCC 155-1, read-out: MIC
[13] = Proteus vulgaris, ATCC 8427, read-out: MIC
[14] = Enterococcus faecalis, ATCC 10541, read-out: MIC
[15] = Bacillus subtilis, ATCC 6633, read-out: MIC
[16] = Staphylococcus aureus, po, read-out: ED50
[17] = Pseudomonas aeruginosa, po, read-out: ED50
[18] = Bacillus cereus, ATCC 11778, read-out: MIC
[19] = Staphylococcus aureus, ATCC 25178, read-out: MIC
[20] = Enterobacter cloacae, ATCC 23355, read-out: MIC
[21] = Escherichia coli, ATCC 23559, read-out: MIC
[22] = Pseudomonas aeruginosa, ATCC 10145, read-out: MIC

SMILES	ED50 (Escherichia coli [1]; [9])	MIC (Klebsiella pneumoniae; [10])	MIC (Morganella morganii; [11])	MIC [2, 12]	MIC (Proteus vulgaris; [13])	MIC (Enterococcus faecalis; [14])	MIC (Bacillus subtilis; [15])	ED50 (Staphylococcus aureus [3]; [16])	ED50 (Pseudomonas aeruginosa [4]; [17])	MIC (Bacillus cereus; [18])	MIC (Staphylococcus aureus [5]; [19])	AUC [6]	MIC (Enterobacter cloacae; [20])	MIC (Escherichia coli [7]; [21])	MIC (Pseudomonas aeruginosa [8]; [22])	MIC (Klebsiella pneumoniae)	MIC (Proteus vulgaris)	ED50 (Staphylococcus aureus [3])	other results
C[C@H]1[C@H](N)CN1c1c(F)cc2c(=O)c(C(=O)O)cn(C3CC3)c2c1Cl (single isomer, unassigned)	2.1 mg/kg	0.015 µg/mL (≈ 0.041 µM)	0.015 µg/mL (≈ 0.041 µM)	0.015 µg/mL (≈ 0.041 µM)	0.015 µg/mL (≈ 0.041 µM)	0.015 µg/mL (≈ 0.041 µM)	0.015 µg/mL (≈ 0.041 µM)	3.6 mg/kg	36 mg/kg	0.015 µg/mL (≈ 0.041 µM)	0.015 µg/mL (≈ 0.041 µM)	5200 ng·h/mL	0.015 µg/mL (≈ 0.041 µM)	0.015 µg/mL (≈ 0.041 µM)					
C[C@H]1[C@H](N)CN1c1nc2c(cc1F)c(=O)c(C(=O)O)cn2-c1ccc(F)cc1F (single isomer, unassigned)	4.2 mg/kg	0.015 µg/mL (≈ 0.0371 µM)		0.12 µg/mL (≈ 0.297 µM)	0.5 µg/mL (≈ 1.24 µM)	0.5 µg/mL (≈ 1.24 µM)	0.015 µg/mL (≈ 0.0371 µM)	6.6 mg/kg	156 mg/kg	0.06 µg/mL (≈ 0.148 µM)	0.06 µg/mL (≈ 0.148 µM)	38200 ng·h/mL	0.06 µg/mL (≈ 0.148 µM)	0.06 µg/mL (≈ 0.148 µM)	0.5 µg/mL (≈ 1.24 µM)				
C[C@H]1[C@H](N)CN1c1c(F)cc2c(=O)c(C(=O)O)cn(C3CC3)c2c1F (single isomer, unassigned)	1 mg/kg	0.015 µg/mL (≈ 0.0429 µM)	0.015 µg/mL (≈ 0.0429 µM)	0.015 µg/mL (≈ 0.0429 µM)			0.015 µg/mL (≈ 0.0429 µM)	3.5 mg/kg	18 mg/kg		0.015 µg/mL (≈ 0.0429 µM)	21800 ng·h/mL	0.015 µg/mL (≈ 0.0429 µM)	0.015 µg/mL (≈ 0.0429 µM)					
C[C@H]1[C@H](N)CN1c1cc2c(cc1F)c(=O)c(C(=O)O)cn2C1CC1 (single isomer, unassigned)	2.9 mg/kg	0.015 µg/mL (≈ 0.0453 µM)	0.015 µg/mL (≈ 0.0453 µM)	0.06 µg/mL (≈ 0.181 µM)		0.12 µg/mL (≈ 0.362 µM)	0.015 µg/mL (≈ 0.0453 µM)	17 mg/kg	100 mg/kg	0.015 µg/mL (≈ 0.0453 µM)	0.06 µg/mL (≈ 0.181 µM)	4000 ng·h/mL	0.015 µg/mL (≈ 0.0453 µM)	0.015 µg/mL (≈ 0.0453 µM)	0.12 µg/mL (≈ 0.362 µM)				
C[C@@H]1[C@@H](N)CN1c1c(F)cc2c(=O)c(C(=O)O)cn(C3CC3)c2c1F (stereo in doubt; 22)																0.03 µg/mL (≈ 0.0859 µM)	0.06 µg/mL (≈ 0.172 µM)	9 mg/kg	ED50 (Escherichia coli [1]): 2 mg/kg; MIC (Morganella morganii): 0.03 µg/mL (≈ 0.0859 µM); MIC [2]: 0.06 µg/mL (≈ 0.172 µM); MIC (Enterococcus faecalis): 0.25 µg/mL (≈ 0.716 µM); MIC (Bacillus subtilis): 0.03 µg/mL (≈ 0.0859 µM); ED50 (Pseudomonas aeruginosa [4]): 22 mg/kg; MIC (Bacillus cereus): 0.06 µg/mL (≈ 0.172 µM); MIC (Pseudomonas aeruginosa [8]): 0.25 µg/mL (≈ 0.716 µM); MIC (Staphylococcus aureus [5]): 0.06 µg/mL (≈ 0.172 µM); MIC (Enterobacter cloacae): 0.03 µg/mL (≈ 0.0859 µM); MIC (Escherichia coli [7]): 0.015 µg/mL (≈ 0.0429 µM)
C[C@@H]1[C@H](N)CN1c1c(F)cc2c(=O)c(C(=O)O)cn(C3CC3)c2c1F (stereo in doubt; 23)	6.2 mg/kg		0.12 µg/mL (≈ 0.344 µM)	0.12 µg/mL (≈ 0.344 µM)		1 µg/mL (≈ 2.86 µM)	0.06 µg/mL (≈ 0.172 µM)		123 mg/kg	0.12 µg/mL (≈ 0.344 µM)	0.12 µg/mL (≈ 0.344 µM)		0.06 µg/mL (≈ 0.172 µM)	0.06 µg/mL (≈ 0.172 µM)	1 µg/mL (≈ 2.86 µM)	0.12 µg/mL (≈ 0.344 µM)	0.25 µg/mL (≈ 0.716 µM)	18.6 mg/kg	
C[C@@H]1[C@H](N)CN1c1c(F)cc2c(=O)c(C(=O)O)cn(C3CC3)c2c1F (stereo in doubt; 23c)																0.03 µg/mL (≈ 0.0859 µM)	0.12 µg/mL (≈ 0.344 µM)	5.4 mg/kg	ED50 (Escherichia coli [1]): 6.1 mg/kg; MIC (Morganella morganii): 0.06 µg/mL (≈ 0.172 µM); MIC [2]: 0.12 µg/mL (≈ 0.344 µM); MIC (Enterococcus faecalis): 0.5 µg/mL (≈ 1.43 µM); MIC (Bacillus subtilis): 0.03 µg/mL (≈ 0.0859 µM); ED50 (Pseudomonas aeruginosa [4]): 117 mg/kg; MIC (Bacillus cereus): 0.06 µg/mL (≈ 0.172 µM); MIC (Pseudomonas aeruginosa [8]): 0.5 µg/mL (≈ 1.43 µM); MIC (Staphylococcus aureus [5]): 0.06 µg/mL (≈ 0.172 µM); MIC (Enterobacter cloacae): 0.03 µg/mL (≈ 0.0859 µM); MIC (Escherichia coli [7]): 0.03 µg/mL (≈ 0.0859 µM)
O=C(O)c1cn(C2CC2)c2cc(N3CCNCC3)c(F)cc2c1=O [CIPROFLOXACIN]	3 mg/kg								70 mg/kg			2300 ng·h/mL							
C[C@H]1COc2c(N3CCN(C)CC3)c(F)cc3c(=O)c(C(=O)O)cn1c23.C[C@H]1COc2c(N3CCN(C)CC3)c(F)cc3c(=O)c(C(=O)O)cn1c23.O [LEVOFLOXACIN]	5 mg/kg	0.03 µg/mL	0.03 µg/mL	0.12 µg/mL	0.5 µg/mL	0.25 µg/mL	0.03 µg/mL	14 mg/kg	109 mg/kg	0.25 µg/mL	0.25 µg/mL	10200 ng·h/mL	0.03 µg/mL		0.5 µg/mL				
